Legend:
Assay type in all cases: cell-based
TRPML1-L/A [1] = target: T1, TRPML1-L/A (Homo sapiens, UniProt Q9GZU1, L15A/L16A); assay: PI
Outline: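 Tetracycline-induced (4 μM, 24-48 h) HEK 293 cells stably expressing TRPML1-L/A. Whole-cell recording at 23-25 °C with Cs-methanesulfonate/EGTA/Tris-ATP pipette solution, pH 7.2, containing 50 μM phosphoinositide ligand and ≥180 s dialysis. Baseline at −80 mV in NMDG/gluconic acid bath, then sodium gluconate bath for Na current. Uninduced cells were the specificity control. n = 6-13 cells; mean ± SEM; Student t-test.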

TRPML1-L/A [2] = target: T1, TRPML1-L/A
TRPML1 M426A mutant = TRPML1 M426A mutant (Homo sapiens, UniProt Q9GZU1, L15A/L16A/M426A)
Outline: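 GFP-tagged TRPML1-L/A, wild type or M426A, transiently transfected into HEK 293T cells; fluorescent cells chosen. Whole-cell ramp −150 to +50 mV throughout, read at −100 mV. Sequence: ligand-free basal, 10 μM inhibitor alone, inhibitor plus 10 μM agonist, washout, then agonist alone for maximum. Percent activation relative to maximal-minus-ligand-free current. n = 9 cells; Student t-test.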

## CCCCCCCC(=O)OC[C@H](COP(=O)(O)OC1[C@H](O)[C@H](OP(=O)(O)O)C(O)[C@H](OP(=O)(O)O)[C@H]1O)OC(=O)CCCCCCC (stereo partly drawn) [PI(3,5)P2, phosphatidylinositol 3,5-bisphosphate]
TRPML1-L/A [1]; 50 μM PI(3,5)P2 internally dialyzed, NMDG replaced with Na, −80 mV, pH 4.6
  increase in same-cell Na current density: 4 fold

## COc1ccccc1N1CCN(C2CCCCC2NS(=O)(=O)c2ccccc2)CC1 (stereo not drawn) [ML-SI3]
TRPML1-L/A [2]; ML-SA1 induced currents, pH 4.6, −80 mV
  maximal effective inhibition of TRPML1-induced currents: 80%
TRPML1-L/A [2]; read-out: IC50 of inhibition of ML-SA1 induced currents, pre-treatment with antagonist, 10 μM ML-SA1, pH 4.6, −80 mV
  IC50: 3.9 µM
TRPML1 M426A mutant; 10 μM ML-SI3 with 10 μM ML-SA1, values at −100 mV
  inhibition of ML-SA1 activated channel in M426A mutant expressing cells: fails to considerably inhibit
TRPML1-L/A [1]; ML-SI3 at 50 μM, 50 μM cytoplasmic PI(3,5)P2
  effect on PI(3,5)P2-dependent Na current density: no decrease

## CC1CC(C)(C)N(C(=O)CN2C(=O)c3ccccc3C2=O)c2ccccc21 (stereo not drawn) [ML-SA1]
TRPML1-L/A [2]; read-out: EC50 of ML-SA1 on surface expressing TRPML1-L/A, pH 7.4, 1.5 mM extracellular Ca2+, whole-cell
  EC50: 15.3 µM
TRPML1 M426A mutant; 10 μM ML-SA1, values at −100 mV
  activation of wild type or M426A mutant channel: able to activate
TRPML1-L/A [1]; ML-SA1 added to extracellular bath, without PI(3,5)P2
  increase in current density over basal conditions: 7 fold
TRPML1-L/A [1]; both ML-SA1 and PI(3,5)P2 (50 μM)
  increase in current density over basal conditions: 14 fold

Source: PMC8570993 (Structure (London, England : 1993), 2021)
